This is an account of results in ChEMBL document CHEMBL3875151, “Design, synthesis, biological evaluation and molecular docking study on peptidomimetic analogues of XK469” (Eur J Med Chem, 2016).

pIC50: −log10 of the molar value. Active and inactive are the calls of the source. The calls are words filed in the database; no cut-off is given here.

Data set [1] can be described thus: Antiproliferative activity against human HeLa cells after 48 hrs by MTT assay. The class given is functional, cell-based. In a few lines:
(§1)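 Cells kept in RPMI-1640 with 10% heat-inactivated FBS, 37°C, 5% CO2. 10^4 cells/well seeded, compounds (dissolved in DMSO or PBS, diluted in medium) added after 4 h at final 200, 150, 100, 50 and 10 μM for 48 h. MTT then 4 h, formazan dissolved in DMSO, OD 570 nm. Growth inhibition vs medium control; IC50 from inhibition ratios; three independent experiments in triplicate.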
On the technique in general: Tetrazolium dyes change colour on reduction, which living cells bring about.

Data set [2] can be described thus: Antiproliferative activity against human MCF7 cells after 48 hrs by MTT assay. The class given is functional, cell-based. The conditions noted are these: MCF7, 48 h. In outline: as §1
Data set [3] can be described thus: Antiproliferative activity against human K562 cells after 48 hrs by MTT assay. The class given is functional, cell-based. The following applies: K562, 48 h. In a few lines: as §1
A short description of data set [4]: Anti-metastatic activity against H22 cells xenografted in Balb/c mouse assessed as inhibition of metastasized nodes on lung surface at 10 mg/kg/day, ig administered 6 days per week for two consecutive weeks measured on day 13 post dose by microscopic method relative to control. The class given is functional. The following applies: po. In a few lines:
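BALB/c mice (18~22 g, both sexes) injected via tail vein with 6 × 10^6 H22 ascites cells. After 24 h, randomized into groups of 10. Compounds given intragastrically at 10 mg/kg in 0.5% CMC-Na (2 mg/ml), vehicle to controls. Lung-surface metastatic nodes counted under microscope; inhibition rate from mean node counts vs vehicle group.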

Data set [5] has as its target DNA topoisomerase 2-alpha (Homo sapiens) (UniProt P11388). The data set is described as follows: Inhibition of human topoisomerase-2 alpha-mediated kinetoplast DNA decatenation at 3.15 to 200 uM after 15 mins by ethidium bromide staining based agarose gel electrophoresis. In a few lines:
(§2)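 Human topo IIα (0.5 units) with 20 µg/mL kDNA in 50 mM Tris-HCl pH 8.0, 0.5 mM DTT, 10 mM MgCl2, 2 mM ATP. Compounds at 3.15, 12.5, 50 and 200 µM, 15 min at 37°C; stopped with SDS/glycerol. Products run on 1% agarose, 50 V, 50 min, ethidium bromide-stained, viewed under UV. Controls without enzyme and without inhibitor; etoposide reference.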

Data set [6] has as its system Mus musculus. In words: Toxicity in Balb/c mouse xenografted with […] cells assessed as body weight at 10 mg/kg/day, ig administered 6 days per week for two consecutive weeks (reference value: 20.17 +/- 3.66 g). The class given is organism-based. The following applies: in vivo, po, 144 h. For orientation: In xenograft studies the graft and the host belong to different species.

A short description of data set [7]: Anti-metastatic activity against H22 cells xenografted in Balb/c mouse assessed as lung weight at 10 mg/kg/day, ig administered 6 days per week for two consecutive weeks measured on day 12 post last dose (reference value: 0.287 +/- 0.117 g). The class given is functional.
Data set [8] addresses DNA topoisomerase 2-alpha (Homo sapiens) (UniProt P11388). In words: Inhibition of human topoisomerase-2 alpha-mediated kinetoplast DNA decatenation at 3.15 to 200 uM after 15 mins by ethidium bromide staining based agarose gel electrophoresis relative to etoposide. In outline: as §2
The nature of data set [9]: Antiproliferative activity against human NCI60 cells after 48 hrs by SRB assay. The class given is functional, cell-based. The following applies: NCI60, 48 h.
Data set [10] relates to Mus musculus. The data set is described as follows: Toxicity in Balb/c mouse xenografted with […] cells assessed as mouse survival at 10 mg/kg/day, ig administered 6 days per week for two consecutive weeks. The class given is organism-based. The conditions noted are these: in vivo, po, 144 h. In a few lines:
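H22 hepatocarcinoma ascites from BALB/c donor mice was diluted 1:4 in saline (3 × 10^7 cells/ml), and 0.2 mL (6 × 10^6 cells) was injected via tail vein into BALB/c mice weighing 18~22 g. After 24 h, mice were weighed and randomised into 7 groups of 10, half of each sex. Compound was given intragastrically at 2 mg/ml in 0.5% CMC-Na, with vehicle controls. Surviving animals were counted against the original number per group.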

Data set [11] has as its target DNA topoisomerase 2-alpha (Homo sapiens) (UniProt P11388). The data set is described as follows: Inhibition of human topoisomerase-2 alpha-mediated kinetoplast DNA decatenation after 15 mins by ethidium bromide staining based agarose gel electrophoresis. In outline: as §2

Chain of DNA topoisomerase 2-alpha (Homo sapiens) (P11388 whole entry): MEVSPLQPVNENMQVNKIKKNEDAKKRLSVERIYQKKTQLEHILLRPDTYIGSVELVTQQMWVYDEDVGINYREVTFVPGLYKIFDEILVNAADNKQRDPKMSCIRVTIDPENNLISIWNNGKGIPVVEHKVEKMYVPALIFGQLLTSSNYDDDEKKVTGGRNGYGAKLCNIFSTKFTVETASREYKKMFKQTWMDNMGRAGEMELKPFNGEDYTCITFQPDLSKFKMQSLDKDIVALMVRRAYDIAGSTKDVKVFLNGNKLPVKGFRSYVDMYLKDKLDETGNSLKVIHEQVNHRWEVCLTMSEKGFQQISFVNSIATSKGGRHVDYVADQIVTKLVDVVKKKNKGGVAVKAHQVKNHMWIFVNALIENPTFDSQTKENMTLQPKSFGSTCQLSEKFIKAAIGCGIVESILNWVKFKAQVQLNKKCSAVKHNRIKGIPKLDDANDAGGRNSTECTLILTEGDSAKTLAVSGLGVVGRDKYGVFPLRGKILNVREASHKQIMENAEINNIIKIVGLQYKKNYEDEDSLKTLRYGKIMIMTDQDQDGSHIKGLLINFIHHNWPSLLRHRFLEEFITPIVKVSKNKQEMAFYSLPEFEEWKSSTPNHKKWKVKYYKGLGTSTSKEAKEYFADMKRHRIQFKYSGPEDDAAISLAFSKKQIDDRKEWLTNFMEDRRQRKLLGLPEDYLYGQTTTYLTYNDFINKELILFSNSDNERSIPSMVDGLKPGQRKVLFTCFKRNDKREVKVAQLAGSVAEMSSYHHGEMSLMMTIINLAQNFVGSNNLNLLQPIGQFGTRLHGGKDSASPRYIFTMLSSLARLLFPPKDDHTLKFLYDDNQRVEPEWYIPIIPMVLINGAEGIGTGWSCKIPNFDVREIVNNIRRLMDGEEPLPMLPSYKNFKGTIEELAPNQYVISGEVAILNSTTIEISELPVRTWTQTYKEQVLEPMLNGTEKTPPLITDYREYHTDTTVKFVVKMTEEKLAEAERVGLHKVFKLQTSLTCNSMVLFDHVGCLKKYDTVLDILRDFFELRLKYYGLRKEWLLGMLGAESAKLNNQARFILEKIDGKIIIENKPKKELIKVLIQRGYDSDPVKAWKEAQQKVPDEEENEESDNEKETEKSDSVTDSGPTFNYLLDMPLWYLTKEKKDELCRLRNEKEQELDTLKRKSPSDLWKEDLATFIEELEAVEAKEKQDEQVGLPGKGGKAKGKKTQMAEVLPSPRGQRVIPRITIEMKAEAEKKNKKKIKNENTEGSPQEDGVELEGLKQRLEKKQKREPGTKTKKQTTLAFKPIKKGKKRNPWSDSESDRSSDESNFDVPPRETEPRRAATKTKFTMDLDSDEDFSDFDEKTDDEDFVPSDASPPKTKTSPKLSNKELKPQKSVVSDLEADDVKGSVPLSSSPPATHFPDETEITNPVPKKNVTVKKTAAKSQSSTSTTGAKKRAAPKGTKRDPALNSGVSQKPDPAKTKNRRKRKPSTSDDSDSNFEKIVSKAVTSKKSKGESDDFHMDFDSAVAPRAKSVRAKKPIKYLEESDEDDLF

In the case of `COC(=O)[C@H](CC(C)C)NC(=O)c1ccc(Oc2nc3cc(Cl)ccc3nc2C)cc1`, the pIC50 in [1] is 4.73; in [2], 4.72; in data set [3], 4.66.
For `CCCCCCCCCCCCNc1nc2ccccc2nc1Oc1ccc(C(=O)N[C@@H](Cc2ccccc2)C(=O)O)cc1`, the pIC50 is 5.04 in data set [1], 5.17 in data set [2] and 5.13 in [3]. In addition, the inhibition in vivo at 10 mg/kg/day in data set [4] was found to be 33.7%. The inhibition entry in data set [5] is “Active”. The Activity was 20.85 g in the data set on Mus musculus [6] and 0.197 g in data set [7]. In [8], this compound returned a fold change (FC) of 4.
Turning to `COC(=O)[C@H](Cc1ccccc1)NC(=O)c1ccc(Oc2nc3cc(Cl)ccc3nc2C)cc1`, the pIC50 is 4.54 in [1], 4.59 in data set [2] and 4.56 in data set [3].
Consider `Cc1nc2cc(Cl)ccc2nc1Oc1ccc(C(=O)N[C@@H](C)C(=O)O)cc1`, for which the pIC50 in data set [1] was 4.52; in [2], 4.71; in data set [3], 4.68.
The corresponding values for `CC[C@@H](C)[C@H](NC(=O)c1ccc(Oc2nc3ccccc3nc2C)cc1)C(=O)O` are 4.48, 4.45 and 4.52.
In the case of `COC(=O)[C@H](CC(C)C)NC(=O)c1ccc(Oc2nc3ccccc3nc2NC(C)(C)C)cc1`, the pIC50 in data set [1], in data set [2] and in data set [3] was < 4.30 in each case.
`CCCCCCCCCCCCNc1nc2ccccc2nc1Oc1ccc(C(=O)N[C@H](C(=O)OC)[C@H](C)CC)cc1`: the pIC50 in data set [1] was 4.39; in [2], 4.36; in data set [3], 4.51.
With `CC[C@@H](C)[C@H](NC(=O)c1ccc(Oc2nc3ccccc3nc2C)cc1)C(=O)OC`, the values for the pIC50 in data set [1], in data set [2] and in data set [3] were < 4.30, 4.44 and 4.42, respectively.
`Cc1nc2ccccc2nc1Oc1ccc(C(=O)N[C@@H](C)C(=O)O)cc1`: the pIC50 in data set [1] was 4.65; in [2] it was 4.59; in data set [3], 4.55.
In the case of `CC[C@@H](C)[C@H](NC(=O)c1ccc(Oc2nc3ccccc3nc2NC(C)(C)C)cc1)C(=O)OC`, the figures for the pIC50 in data set [1], in [2] and in data set [3] were 4.50, 4.48 and 4.41, respectively.
With `COC(=O)CNC(=O)c1ccc(Oc2nc3ccccc3nc2NC(C)(C)C)cc1`, the pIC50 in [1], in data set [2] and in data set [3] was < 4.30 each time.
On to `CC(C)(C)Nc1nc2ccccc2nc1Oc1ccc(C(=O)NCC(=O)O)cc1`, for which the pIC50 in data set [1], in data set [2] and in data set [3] was < 4.30 each time.
As to `COC(=O)[C@H](C)NC(=O)c1ccc(Oc2nc3ccccc3nc2C)cc1`, the figures for the pIC50 in data set [1], in [2] and in data set [3] were 4.49, 4.42 and 4.34, respectively.
In the case of `C[C@H](NC(=O)c1ccc(Oc2nc3ccccc3nc2NC(C)(C)C)cc1)C(=O)O`, the figures for the pIC50 in [1], in [2] and in data set [3] were 4.63, 4.53 and 4.58, respectively.
In [9], `C[C@@H](Oc1ccc(Oc2cnc3ccc(Cl)cc3n2)cc1)C(=O)O` [R(+)XK469] gave a pIC50 of 4.15.
Take `Cc1nc2cc(Cl)ccc2nc1Oc1ccc(C(=O)N[C@@H](CC(C)C)C(=O)O)cc1`: the negative-log IC50 (pIC50) in data set [1] is 4.60; in data set [2], 4.76; in [3], 4.67.
For the compound `COC(=O)[C@H](C)NC(=O)c1ccc(Oc2nc3ccccc3nc2NC(C)(C)C)cc1`, the results for the pIC50 in data set [1], in data set [2] and in data set [3] were 4.26, 4.42 and 4.37, respectively.
For the compound `Cc1nc2ccc(Cl)cc2nc1Oc1ccc(C(=O)N[C@@H](CC(C)C)C(=O)O)cc1`, the pIC50 was 4.79 in [1], 4.82 in [2] and 4.84 in data set [3]. Besides, the inhibition in vivo at 10 mg/kg/day in [4] came out at 14.8%. For the same compound, the Activity is 23.25 g in the data set with Mus musculus [6], 0.254 g in [7] and “Non-Toxic” with Mus musculus [10].
For the compound `CC(C)(C)Nc1nc2ccccc2nc1Oc1ccc(C(=O)N[C@@H](Cc2ccccc2)C(=O)O)cc1`, the pIC50 is 4.69 in data set [1], 4.60 in [2] and 4.82 in data set [3].
Turning to `Cc1nc2ccccc2nc1Oc1ccc(C(=O)N[C@@H](CC(C)C)C(=O)O)cc1`, the results for the pIC50 in data set [1], in [2] and in [3] were 4.76, 4.83 and 4.71, respectively. Moreover, the inhibition in vivo at 10 mg/kg/day in data set [4] was 11%. The Activity is on record as 22.46 g in the data set with Mus musculus [6], 0.238 g in data set [7] and “Non-Toxic” in the data set on Mus musculus [10].
For the compound `CCCCCCCCCCCCNc1nc2ccccc2nc1Oc1ccc(C(=O)N[C@@H](C)C(=O)O)cc1`, the pIC50 is 5.20 in data set [1], 5.39 in [2] and 5.48 in data set [3]. Moreover, in data set [4], the inhibition in vivo at 10 mg/kg/day was determined as 42.5%. In addition, the inhibition entry in [11] was “Dose-dependent effect”. Further, the results for the Activity (with Mus musculus [6]; in data set [7]) were 24.62 g and 0.23 g, respectively.
Consider `CCCCCCCCCCCCNc1nc2ccccc2nc1Oc1ccc(C(=O)N[C@@H](Cc2ccccc2)C(=O)OC)cc1`, for which the results for the pIC50 in [1], in data set [2] and in data set [3] were 4.46, 4.48 and 4.52, respectively.
As for `CC(C)C[C@H](NC(=O)c1ccc(Oc2nc3ccccc3nc2NC(C)(C)C)cc1)C(=O)O`, the values for the pIC50 in [1], in data set [2] and in data set [3] were 4.41, 4.39 and 4.37, respectively.
Turning to `COc1cc([C@@H]2c3cc4c(cc3[C@@H](O[C@@H]3O[C@@H]5CO[C@@H](C)O[C@H]5[C@H](O)[C@H]3O)[C@H]3COC(=O)[C@H]23)OCO4)cc(OC)c1O`, the inhibition result in data set [5] is “Active”.
In the case of `CCCCCCCCCCCCNc1nc2ccccc2nc1Oc1ccc(C(=O)N[C@H](C(=O)O)[C@H](C)CC)cc1`, the pIC50 in data set [1] was 4.45; in data set [2], 4.52; in data set [3] it was 4.67.
As for `COC(=O)[C@H](Cc1ccccc1)NC(=O)c1ccc(Oc2nc3ccccc3nc2NC(C)(C)C)cc1`, the pIC50 in data set [1] was < 4.30; in data set [2] it was < 4.30; in [3], 4.99.
As to `COc1cccc2c1C(=O)c1c(O)c3c(c(O)c1C2=O)C[C@@](O)(C(=O)CO)C[C@@H]3O[C@H]1C[C@H](N)[C@H](O)[C@H](C)O1` [DOXORUBICIN], the results for the pIC50 in [1] and in data set [3] were 4.94 and 4.87, respectively. For the same compound, the inhibition in vivo at 10 mg/kg/day in data set [4] was 59.9%. Further, the Activity in the data set on Mus musculus [6] is given as 23.32 g; in [7], 0.217 g.
Turning to `CCCCCCCCCCCCNc1nc2ccccc2nc1Oc1ccc(C(=O)N[C@@H](C)C(=O)OC)cc1`, the pIC50 is 4.55 in data set [1], 4.47 in [2] and 4.57 in [3].
As for `CC[C@@H](C)[C@H](NC(=O)c1ccc(Oc2nc3ccccc3nc2NC(C)(C)C)cc1)C(=O)O`, the negative-log IC50 (pIC50) is 4.87 in data set [1], 4.95 in [2] and 4.74 in data set [3]. In addition, the inhibition in vivo at 10 mg/kg/day in [4] stood at 27.6%. Also, the values for the Activity (with Mus musculus [6]; in data set [7]; in the data set with Mus musculus [10]) were 21.84 g, 0.211 g and “Non-Toxic”, respectively.
In the case of `COC(=O)[C@H](CC(C)C)NC(=O)c1ccc(Oc2nc3ccc(Cl)cc3nc2C)cc1`, the pIC50 in data set [1] was 4.43; in [2] it was 4.64; in data set [3] it was 4.49.
Regarding `COC(=O)[C@H](CC(C)C)NC(=O)c1ccc(Oc2nc3ccccc3nc2C)cc1`, the values for the pIC50 in data set [1], in data set [2] and in [3] were 4.67, 4.59 and 4.65, respectively.
As to `Cc1nc2ccc(Cl)cc2nc1Oc1ccc(C(=O)N[C@@H](Cc2ccccc2)C(=O)O)cc1`, the negative logarithm of the IC50 (pIC50) in [1] is 4.69; in data set [2], 4.70; in data set [3], 4.67.
On to `COC(=O)[C@H](C)NC(=O)c1ccc(Oc2nc3ccc(Cl)cc3nc2C)cc1`, for which the pIC50 was 4.37 in [1], 4.47 in [2] and 4.58 in data set [3].

As usually defined, the pIC50 is the negative decadic logarithm of the IC50, by convention in mol/L. Low readings indicate a high IC50, high ones a low IC50. By inhibition in vivo is commonly meant the percentage by which the read-out fell short of the control.
